Entries after “also recorded” stand apart in the source; their conditions may differ. Marks after values point to notes of the source that are not given here.
Experiments:
urea cycle = assay: Urea cycle inhibition monitored via orotic acid levels; type: in vivo, human
[1] = INCB001158 plasma pharmacokinetics; type: in vivo, human; settings: for Cmax: Cmax (mean±SD); for half-life: t1/2 (mean±SD)
[2] = test system: advanced or metastatic solid tumours; assay: Antitumour activity per RECIST v1.1; type: in vivo, human
Method in brief: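 Part 1a monotherapy dose escalation used a standard 3+3 design, with 8 dose levels from 50 mg to 1000 mg. The test compound was given orally twice daily as tablet or capsule on days 1–28 of 28-day cycles. BOR, ORR and PFS followed RECIST v1.1, with confirmed responses unless stated otherwise. Response-evaluable patients had ≥1 dose, a baseline scan and ≥1 postbaseline scan, or qualifying discontinuation.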

syngeneic mouse models = settings: multiple syngeneic mouse models; cited from earlier work
T-cell = settings: in vitro; cited from earlier work
plasma arginine = assay: Pharmacodynamics: plasma arginine concentration by LC-MS/MS; type: in vivo, human; settings: monotherapy / INCB001158 overall
[3] = test system: patients with advanced or metastatic solid tumours; assay: Safety: treatment-emergent adverse events; type: in vivo, human
Method in brief: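 Safety covered monotherapy Parts 1a/2, with oral tablet or capsule dosing twice daily on days 1–28 of 28-day cycles. TEAEs were graded by CTCAE v4.03, which counts malignant progression as an AE. Laboratory values, vital signs and physical examinations were also monitored. The safety population was all patients receiving ≥1 dose. DLTs were defined as grade 3–4 toxicities, urea cycle inhibition, or AUC0–12h >100 µg.h/mL.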

[4] = human, plasma, oral, 50 mg, Part 1a C1D1 single dose 50 mg (n=8)
[5] = human, plasma, oral, 75 mg, Part 1a C1D1 single dose 75 mg (n=7)
[6] = monotherapy dose escalation Part 1a total (n=25)
[7] = monotherapy dose escalation Part 1a total (n=30)
[8] = monotherapy dose expansion Part 2 total (n=73)
[9] = monotherapy dose expansion Part 2 total (n=77)

SMILES: C[C@H](N)C(=O)N1C[C@H](CCCB(O)O)[C@](N)(C(=O)O)C1 [INCB001158]
- orotic acid levels (urea cycle; 150 mg two times per day, highest dose level tested, no symptomatic nor clinically significant urea cycle inhibition): apparent increase in orotic acid levels
- patients with urinary orotic acid levels >10× the upper limit of normal (urea cycle; monotherapy, all asymptomatic): four
- dose proportionality of plasma exposure (Cmax, AUC) ([1]; after multiple oral administrations, 50 mg to 150 mg two times per day): increased approximately dose proportionally
- AUC(0-inf) ([1]; human, plasma, oral, 50 mg): 8860 ± 3810 ng·h/mL
- Cmax [1, 4]: 795 ± 259 ng/mL
- half-life [1, 4]: 5.5 ± 1.4 h
- Cmax [1, 5]: 1350 ± 379 ng/mL
- half-life [1, 5]: 5.3 ± 1 h
- time to steady state ([1]; monotherapy, from predose PK samples): < 1 week
- confirmed partial response ([2]; monotherapy 100 mg two times per day, Part 2 (n=73), one patient, urothelial cancer): 1.4%
- objective response ([2]; monotherapy dose escalation Part 1a (n=25)): No patient in the monotherapy cohort had an objective response
- BOR of stable disease ([2]; monotherapy dose escalation Part 1a (n=25), five patients): 20.0%
- BOR: CR [2, 6]: 0 n (%)
- BOR: NE [2, 6]: 1 (4.0) n (%)
- BOR: PD [2, 6]: 19 (76.0) n (%)
- BOR: PR [2, 6]: 0 n (%)
- BOR: SD [2, 6]: 5 (20.0) n (%)
- ORR [2, 6]: 0 (0 to 13.7) n (%) (95% CI)
- PFS events [2, 7]: 21 (70.0) n (%)
- PFS, median (95% CI) [2, 7]: 1.8 (1.8 to 1.9) mo
- BOR: CR [2, 8]: 0 n (%)
- BOR: Missing [2, 8]: 10 (13.7) n (%)
- BOR: NE [2, 8]: 3 (4.1) n (%)
- BOR: PD [2, 8]: 37 (50.7) n (%)
- BOR: SD [2, 8]: 22 (30.1) n (%)
- ORR [2, 8]: 1 (1.4) (0 to 7.4) n (%) (95% CI)
- BOR: PR ([2]; monotherapy dose expansion Part 2 total (n=73), well-differentiated urothelial cancer): 1 (1.4)† n (%)
- PFS events [2, 9]: 58 (75.3) n (%)
- PFS, median (95% CI) [2, 9]: 1.9 (1.8 to 2.1) mo
- tumour growth (syngeneic mouse models): reduced tumour growth
- T-cell immunosuppression (T-cell): reversed T-cell immunosuppression in vitro
- plasma arginine change on treatment (plasma arginine): dose-dependently increased; also recorded: dose-dependent increase in plasma arginine
- TEAEs leading to dose reduction ([3]; monotherapy): no TEAE led to dose reduction
- recommended phase 2 dose (RP2D) ([3]; monotherapy): 100 mg two times per day
- serious TEAE abdominal pain ([3]; monotherapy): 5.6%
- serious TEAE back pain ([3]; monotherapy): 2.8%
- serious TEAE cellulitis ([3]; monotherapy): 2.8%
- serious TEAE malignant neoplasm progression ([3]; monotherapy): 4.7%
- serious TEAE small-intestinal obstruction ([3]; monotherapy): 2.8%
- ALT increased, any-grade TEAE ([3]; monotherapy 50 mg bid (n=8)): 0 n (%)
- AST increased, any-grade TEAE ([3]; monotherapy 50 mg bid (n=8)): 1 (12.5) n (%)
- Abdominal pain, any-grade TEAE ([3]; monotherapy 50 mg bid (n=8)): 2 (25.0) n (%)
- Abdominal pain, grade ≥3 TEAE ([3]; monotherapy 50 mg bid (n=8)): 1 (12.5) n (%)
- Anaemia, any-grade TEAE ([3]; monotherapy 50 mg bid (n=8)): 3 (37.5) n (%)
- Anaemia, grade ≥3 TEAE ([3]; monotherapy 50 mg bid (n=8)): 1 (12.5) n (%)
- Any TEAE ([3]; monotherapy 50 mg bid (n=8)): 7 (87.5) n (%)
- Any grade ≥3 TEAE ([3]; monotherapy 50 mg bid (n=8)): 6 (75.0) n (%)
- Any irTEAE ([3]; monotherapy 50 mg bid (n=8)): 0 n (%)
- Colitis, irTEAE ([3]; monotherapy 50 mg bid (n=8)): 0 n (%)
- Constipation, any-grade TEAE ([3]; monotherapy 50 mg bid (n=8)): 2 (25.0) n (%)
- Decreased appetite, any-grade TEAE ([3]; monotherapy 50 mg bid (n=8)): 0 n (%)
- Diarrhoea, any-grade TEAE ([3]; monotherapy 50 mg bid (n=8)): 0 n (%)
- Fatigue, any-grade TEAE ([3]; monotherapy 50 mg bid (n=8)): 1 (12.5) n (%)
- Fatigue, grade ≥3 TEAE ([3]; monotherapy 50 mg bid (n=8)): 0 n (%)
- Hypoalbuminaemia, any-grade TEAE ([3]; monotherapy 50 mg bid (n=8)): 0 n (%)
- Hyponatraemia, any-grade TEAE ([3]; monotherapy 50 mg bid (n=8)): 0 n (%)
- Hyponatraemia, grade ≥3 TEAE ([3]; monotherapy 50 mg bid (n=8)): 0 n (%)
- Malignant neoplasm progression, grade ≥3 TEAE ([3]; monotherapy 50 mg bid (n=8)): 0 n (%)
- Nausea, any-grade TEAE ([3]; monotherapy 50 mg bid (n=8)): 2 (25.0) n (%)
- Oedema peripheral, any-grade TEAE ([3]; monotherapy 50 mg bid (n=8)): 2 (25.0) n (%)
- Vomiting, any-grade TEAE ([3]; monotherapy 50 mg bid (n=8)): 2 (25.0) n (%)
- ALT increased, any-grade TEAE ([3]; monotherapy 75 mg bid (n=7)): 0 n (%)
- AST increased, any-grade TEAE ([3]; monotherapy 75 mg bid (n=7)): 0 n (%)
- Abdominal pain, any-grade TEAE ([3]; monotherapy 75 mg bid (n=7)): 0 n (%)
- Abdominal pain, grade ≥3 TEAE ([3]; monotherapy 75 mg bid (n=7)): 0 n (%)
- Anaemia, any-grade TEAE ([3]; monotherapy 75 mg bid (n=7)): 3 (42.9) n (%)
- Anaemia, grade ≥3 TEAE ([3]; monotherapy 75 mg bid (n=7)): 1 (14.3) n (%)
- Any TEAE ([3]; monotherapy 75 mg bid (n=7)): 7 (100.0) n (%)
- Any grade ≥3 TEAE ([3]; monotherapy 75 mg bid (n=7)): 2 (28.6) n (%)
- Any irTEAE ([3]; monotherapy 75 mg bid (n=7)): 0 n (%)
- Colitis, irTEAE ([3]; monotherapy 75 mg bid (n=7)): 0 n (%)
- Constipation, any-grade TEAE ([3]; monotherapy 75 mg bid (n=7)): 1 (14.3) n (%)
- Decreased appetite, any-grade TEAE ([3]; monotherapy 75 mg bid (n=7)): 2 (28.6) n (%)
- Diarrhoea, any-grade TEAE ([3]; monotherapy 75 mg bid (n=7)): 0 n (%)
- Fatigue, any-grade TEAE ([3]; monotherapy 75 mg bid (n=7)): 3 (42.9) n (%)
- Fatigue, grade ≥3 TEAE ([3]; monotherapy 75 mg bid (n=7)): 0 n (%)
- Hypoalbuminaemia, any-grade TEAE ([3]; monotherapy 75 mg bid (n=7)): 0 n (%)
- Hyponatraemia, any-grade TEAE ([3]; monotherapy 75 mg bid (n=7)): 1 (14.3) n (%)
- Hyponatraemia, grade ≥3 TEAE ([3]; monotherapy 75 mg bid (n=7)): 0 n (%)
- Malignant neoplasm progression, grade ≥3 TEAE ([3]; monotherapy 75 mg bid (n=7)): 0 n (%)
- Nausea, any-grade TEAE ([3]; monotherapy 75 mg bid (n=7)): 3 (42.9) n (%)
